Test results reported in ChEMBL document CHEMBL1687729, “Intracellular activity of antibiotics in a model of human THP-1 macrophages infected by a Staphylococcus aureus small-colony variant strain isolated from a cystic fibrosis patient: pharmacodynamic evaluation and comparison with isogenic normal-phenotype and revertant strains” (Antimicrob Agents Chemother, 2009).
≈ marks a conversion by molar mass, not a printed value. Calls of active or inactive are those of the source. No cut-off for these calls is given here.

Key:
[1] = test system: Staphylococcus aureus; assay: Antibacterial activity against Staphylococcus aureus SCV isolated from cystic fibrosis patient in cation-adjusted MH 2 broth at pH 5.5 after 48 hrs by broth microdilution method; assay type: functional
Method in brief: (§1)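 MIC by CLSI broth microdilution in cation-adjusted MH II broth adjusted to pH 5.5. Readings were taken at 48 h for the SCV and at 24 h for the normal-phenotype strain.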

[2] = test system: Staphylococcus aureus; assay: Antibacterial activity against normal phenotype Staphylococcus aureus in cation-adjusted MH 2 broth at pH 5.5 after 24 hrs by broth microdilution method; assay type: functional; method in brief: as §1
[3] = test system: Staphylococcus aureus; assay: Antibacterial activity against Staphylococcus aureus SCV isolated from cystic fibrosis patient infected in human THP-1 cells assessed as log reduction of intracellular CFU level after 24 hrs in presence of thymidine; assay type: functional, organism-based
Method in brief: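 SCV-infected THP-1 macrophages are exposed 24 h after phagocytosis to antibiotic, with 100 mg/liter thymidine added to the culture medium together with the drug. Read-out is change in log CFU per mg cell protein from the initial inoculum. Data are means ± SD, n = 3; significance by ANOVA with Tukey's test.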

[4] = test system: Staphylococcus aureus; assay: Antibacterial activity against normal phenotype Staphylococcus aureus at pH 7.4 after 24 hrs by broth microdilution method
[5] = test system: Staphylococcus aureus; assay: Antibacterial activity against Staphylococcus aureus SCV isolated from cystic fibrosis patient at pH 7.4 after 48 hrs by broth microdilution method in absence of thymidine; assay type: functional
Method in brief: (§2)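 MIC by CLSI broth microdilution in cation-adjusted MH II broth. For oritavancin, 0.002% polysorbate-80 was added and non-tissue-culture-treated plates were used to limit binding to plastic. Plates were read at 24 h for normal and revertant strains and at 48 h for the SCV. Where stated, the SCV was tested with 100 mg/liter thymidine. Growth was aerobic.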

[6] = test system: Staphylococcus aureus; assay: Antibacterial activity against Staphylococcus aureus SCV isolated from cystic fibrosis patient at pH 7.4 after 48 hrs by broth microdilution method in presence of thymidine; assay type: functional; method in brief: as §2
[7] = (§3) Fraction unbound in human plasma
[8] = test system: Staphylococcus aureus; assay: Antibacterial activity against revertant Staphylococcus aureus at pH 7.4 after 24 hrs by broth microdilution method
[9] = (§4) Cmax in human plasma; assay type: ADME, organism-based; conditions: plasma
[10] = test system: Staphylococcus aureus; assay: Antibacterial activity against Staphylococcus aureus SCV isolated from cystic fibrosis patient in cation-adjusted MH 2 broth assessed as log reduction of extracellular CFU after 5 hrs; assay type: functional
Method in brief: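 Broth exposure to total drug levels mimicking human serum Cmax, same concentrations as the intracellular assay, for 5 or 24 h. Medium is CA-MH broth, with 0.002% polysorbate-80 when oritavancin is tested. Samples are plated on brain heart infusion agar and incubated 48 h before SCV colonies are counted. Read-out is Δlog CFU/ml from the initial inoculum.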

[11] = test system: Staphylococcus aureus; assay: Antibacterial activity against Staphylococcus aureus SCV isolated from cystic fibrosis patient infected in human THP-1 cells assessed as log reduction of intracellular CFU after 5 hrs; assay type: functional
Method in brief: (§5)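 THP-1 macrophages are infected with the SCV strain, then extracellular bacteria are eliminated after phagocytosis. Drug is added at total concentrations mimicking human serum Cmax for 5, 24 or 72 h. Lysates are plated on brain heart infusion agar and counted after 48 h. Read-out is Δlog CFU/mg cell protein from the postphagocytosis inoculum; no drug-free control is run at 72 h.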

[12] = test system: Staphylococcus aureus; assay: Antibacterial activity against Staphylococcus aureus SCV isolated from cystic fibrosis patient infected in human THP-1 cells assessed as log reduction of intracellular CFU after 72 hrs; assay type: functional; method in brief: as §5
[13] = test system: Staphylococcus aureus; assay: Antibacterial activity against Staphylococcus aureus SCV isolated from cystic fibrosis patient infected in human THP-1 cells assessed as log reduction of intracellular CFU after 24 hrs; assay type: functional
[14] = test system: Staphylococcus aureus; assay: Antibacterial activity against revertant Staphylococcus aureus infected in human THP-1 cells assessed as log reduction of extracellular CFU level after 24 hrs; assay type: functional, organism-based
[15] = test system: Staphylococcus aureus; assay: Antibacterial activity against normal phenotype Staphylococcus aureus in infected in human THP-1 cells assessed as log reduction of extracellular CFU level after 24 hrs; assay type: functional, organism-based
[16] = test system: Plasma; assay: as §3
[17] = test system: Plasma; assay: as §4; assay type: ADME, organism-based; conditions: in vivo

Compound | MIC [1] | MIC [2] | Activity [3] | MIC [4] | MIC [5] | MIC [6] | fraction unbound [7] | MIC [8] | Cmax [9] | log10cfu [10] | log10cfu [11] | log10cfu [12] | log10cfu [13] | Activity [14] | Activity [15] | Fu [16] | Cmax [17]
CCCCCCCCCC(=O)N[C@@H](Cc1c[nH]c2ccccc12)C(=O)N[C@H](CC(N)=O)C(=O)N[C@@H](CC(=O)O)C(=O)N[C@@H]1C(=O)NCC(=O)N[C@@H](CCCN)C(=O)N[C@@H](CC(=O)O)C(=O)N[C@H](C)C(=O)N[C@@H](CC(=O)O)C(=O)NCC(=O)N[C@H](CO)C(=O)N[C@@H]([C@H](C)CC(=O)O)C(=O)N[C@@H](CC(=O)c2ccccc2N)C(=O)O[C@@H]1C | 0.25 µg/mL (≈ 0.154 µM) | 0.125 µg/mL (≈ 0.0771 µM) | Active | 0.125 µg/mL (≈ 0.0771 µM) | 0.125 µg/mL (≈ 0.0771 µM) | 0.25 µg/mL | 0.1 | 0.25 µg/mL (≈ 0.154 µM) | 57000 ng/mL | – | – | – | – | – | – | – | –
CN(C)c1cc(NC(=O)CNC(C)(C)C)c(O)c2c1C[C@H]1C[C@H]3[C@H](N(C)C)C(O)=C(C(N)=O)C(=O)[C@@]3(O)C(O)=C1C2=O [TIGECYCLINE] | 0.125 µg/mL (≈ 0.213 µM) | 0.125 µg/mL (≈ 0.213 µM) | Active | 0.125 µg/mL (≈ 0.213 µM) | 0.125 µg/mL (≈ 0.213 µM) | 0.125 µg/mL | 0.2 | 0.125 µg/mL (≈ 0.213 µM) | 1000 ng/mL | 1 | – | – | – | – | – | – | –
CCC[C@@H]1C[C@@H](C(=O)N[C@@H]([C@H]2O[C@H](SC)[C@H](O)[C@@H](O)[C@H]2O)[C@H](C)Cl)N(C)C1 [CLINDAMYCIN] | 1 µg/mL (≈ 2.35 µM) | 1 µg/mL (≈ 2.35 µM) | Active | 0.125 µg/mL (≈ 0.294 µM) | 0.125 µg/mL (≈ 0.294 µM) | 0.125 µg/mL | 0.1 | 0.125 µg/mL (≈ 0.294 µM) | 4000 ng/mL | 2 | – | – | – | – | – | – | –
GENTAMICIN [listing 1 of 2 here] | 4 µg/mL | 8 µg/mL | Active | – | 0.125 µg/mL | 0.125 µg/mL | – | – | – | – | – | – | – | – | – | – | –
CO[C@H]1/C=C/O[C@@]2(C)Oc3c(C)c(O)c4c(O)c(c(/C=N/N5CCN(C)CC5)c(O)c4c3C2=O)NC(=O)/C(C)=C\C=C\[C@H](C)[C@H](O)[C@@H](C)[C@@H](O)[C@@H](C)[C@H](OC(C)=O)[C@@H]1C [RIFAMPIN] | 0.0005 µg/mL (≈ 0.000608 µM) | 0.0002 µg/mL (≈ 0.000243 µM) | Active | 0.002 µg/mL (≈ 0.00243 µM) | 0.0005 µg/mL (≈ 0.000608 µM) | 0.002 µg/mL | 0.15 | 0.0005 µg/mL (≈ 0.000608 µM) | 18000 ng/mL | – | 1 | 2 | – | – | – | – | –
CN[C@H](CC(C)C)C(=O)N[C@H]1C(=O)N[C@@H](CC(N)=O)C(=O)N[C@H]2C(=O)N[C@H]3C(=O)N[C@H](C(=O)N[C@H](C(=O)O)c4cc(O)cc(O)c4-c4cc3ccc4O)[C@H](O[C@H]3C[C@](C)(N)[C@@H](O)[C@H](C)O3)c3ccc(c(Cl)c3)Oc3cc2cc(c3O[C@@H]2O[C@H](CO)[C@@H](O)[C@H](O)[C@H]2O[C@H]2C[C@](C)(NCc3ccc(-c4ccc(Cl)cc4)cc3)[C@@H](O)[C@H](C)O2)Oc2ccc(cc2Cl)[C@H]1O [ORITAVANCIN] | 0.125 µg/mL (≈ 0.0697 µM) | 0.03 µg/mL (≈ 0.0167 µM) | Active | 0.03 µg/mL (≈ 0.0167 µM) | 0.015 µg/mL (≈ 0.00837 µM) | 0.015 µg/mL | 0.12 | 0.015 µg/mL (≈ 0.00837 µM) | 25000 ng/mL | – | 1 | 1 | 2.5 | – | – | – | –
CN[C@H](CC(C)C)C(=O)N[C@H]1C(=O)N[C@@H](CC(N)=O)C(=O)N[C@H]2C(=O)N[C@H]3C(=O)N[C@H](C(=O)N[C@H](C(=O)O)c4cc(O)cc(O)c4-c4cc3ccc4O)[C@H](O)c3ccc(c(Cl)c3)Oc3cc2cc(c3O[C@@H]2O[C@H](CO)[C@@H](O)[C@H](O)[C@H]2O[C@H]2C[C@](C)(N)[C@H](O)[C@H](C)O2)Oc2ccc(cc2Cl)[C@H]1O [VANCOMYCIN] | – | – | Active | – | – | – | 0.5 | – | 50000 ng/mL | – | – | – | – | Active | Active | – | –
GENTAMICIN [listing 2 of 2 here] | – | – | – | – | – | – | – | – | – | – | – | – | – | – | – | 100% | 18000 ng/mL
CC(=O)O[C@H]1C[C@@]2(C)[C@@H](C[C@@H](O)[C@H]3[C@@]4(C)CC[C@@H](O)[C@@H](C)[C@@H]4CC[C@@]32C)/C1=C(\CCC=C(C)C)C(=O)O [FUSIDIC ACID] | 0.03 µg/mL (≈ 0.0581 µM) | 0.125 µg/mL (≈ 0.242 µM) | Active | 0.125 µg/mL (≈ 0.242 µM) | 0.03 µg/mL (≈ 0.0581 µM) | 0.03 µg/mL | 0.05 | 0.06 µg/mL (≈ 0.116 µM) | 30000 ng/mL | 1 | – | – | – | Active | Active | – | –
Cc1onc(-c2ccccc2)c1C(=O)N[C@@H]1C(=O)N2[C@@H]1SC(C)(C)[C@@H]2C(=O)O [OXACILLIN] | 0.015 µg/mL (≈ 0.0374 µM) | 0.03 µg/mL (≈ 0.0747 µM) | Active | 0.5 µg/mL (≈ 1.25 µM) | 0.125 µg/mL (≈ 0.311 µM) | 0.25 µg/mL | 0.07 | 0.25 µg/mL (≈ 0.623 µM) | 64000 ng/mL | – | – | – | – | Active | Active | – | –
COc1c(N2C[C@@H]3CCCN[C@@H]3C2)c(F)cc2c(=O)c(C(=O)O)cn(C3CC3)c12 [MOXIFLOXACIN] | 2 µg/mL (≈ 4.98 µM) | 2 µg/mL (≈ 4.98 µM) | Active | 0.25 µg/mL (≈ 0.623 µM) | 0.125 µg/mL (≈ 0.311 µM) | 0.125 µg/mL | – | 0.125 µg/mL (≈ 0.311 µM) | 4000 ng/mL | – | 1 | 1 | – | – | – | – | –
CC(=O)NC[C@H]1CN(c2ccc(N3CCOCC3)c(F)c2)C(=O)O1 [LINEZOLID] | – | – | Active | – | – | – | 0.31 | – | 16000 ng/mL | 1 | – | – | – | – | – | – | –
CCCCCCCCCCNCCN[C@@]1(C)C[C@H](O[C@H]2[C@H](Oc3c4cc5cc3Oc3ccc(cc3Cl)[C@@H](O)[C@@H](NC(=O)[C@@H](CC(C)C)NC)C(=O)N[C@@H](CC(N)=O)C(=O)N[C@H]5C(=O)N[C@H]3C(=O)N[C@H](C(=O)N[C@H](C(=O)O)c5cc(O)c(CNCP(=O)(O)O)c(O)c5-c5cc3ccc5O)[C@H](O)c3ccc(c(Cl)c3)O4)O[C@H](CO)[C@@H](O)[C@@H]2O)O[C@@H](C)[C@H]1O [TELAVANCIN] | 0.125 µg/mL (≈ 0.0712 µM) | 0.125 µg/mL (≈ 0.0712 µM) | Active | 0.125 µg/mL (≈ 0.0712 µM) | 0.125 µg/mL (≈ 0.0712 µM) | 0.125 µg/mL | 0.07 | 0.125 µg/mL (≈ 0.0712 µM) | 90000 ng/mL | – | – | – | – | – | – | – | –
